Measurements from different studies.
Lines come from different studies, so protocols differ.
Target: Macrophage-stimulating protein receptor (MST1R, Homo sapiens, UniProt Q04912)

O=C(c1ccc(Nc2ncc(Cl)c(-c3cc4ccccc4s3)n2)cc1)N1CCC(N2CCCC2)CC1  remaining binding (binding; competition with immobilised ligand; 1 µM): 56%
CN(CCCC(F)(F)F)c1nccc(-c2cnn3ncccc23)n1  remaining binding (binding; 1 µM): 100%
CNC(=O)[C@@H]1CC[C@@H](n2c(-c3ccc4cnccc4c3)nc3ccc(C(=O)NCc4cccc(C(N)=O)c4)cc32)C1  remaining binding (binding; competition with immobilised ligand; 1 µM): 87%
CCN1CCN(Cc2ccc(C(=O)Nc3ccc(C)c(Oc4ccc5c(c4)CC(=O)N5)c3)cc2C(F)(F)F)CC1  remaining binding (binding; competition with immobilised ligand; 1 µM): 88%
Cc1nc(N2CC[C@@H](O)C2)ncc1-c1cc(C(F)(F)F)cc2[nH]ncc12  remaining binding (cell-free assay; competition with immobilised ligand; 1 µM): 100%
COc1cnc(Nc2cccc(S(N)(=O)=O)c2)nc1N1CCN(c2ccccc2)C(=O)C1  remaining binding (binding; competition with immobilised ligand; 1 µM): 100%
O=C(c1ccc(Nc2nccc(-c3cc4ccccc4s3)n2)cc1)N1CCC(N2CCCC2)CC1  remaining binding (binding; competition with immobilised ligand; 1 µM): 88%
COc1ncc2cc3ccccc3nc2c1C#N  remaining binding (cell-free assay; competition with immobilised ligand; 5 µM): 100%
C[C@H]1CCN(c2nccc(-c3cnn4ncccc34)n2)C1  remaining binding (binding; 1 µM): 93%
CO[C@@H](C)c1c(Nc2ccc([C@@H](N(C)C(=O)C3CCS(=O)(=O)CC3)C(F)(F)F)cc2)cnc2cc(Cl)nn12  remaining binding (cell-free assay; competition with immobilised ligand; 1 µM): 100%
C[C@@H](c1ccc(-n2cnc3c(N)ncnc32)cc1)N1CCc2nn(C)c(Cc3ccccc3)c2C1=O  remaining binding (binding; competition with immobilised ligand; 0.1 µM): 83%
O=C(O)[C@H]1[C@H](Cn2nnc3ccccc3c2=O)CC[C@@H]1C(=O)c1ccc(OCCC2CCOCC2)cc1  remaining binding (cell-free assay; competition with immobilised ligand; 1 µM): 96%
N[C@H]1CCN(c2nccc(-c3cnn4ncccc34)n2)C1  remaining binding (binding; 1 µM): 82%
O=C(NCC1CCOCC1)c1n[nH]cc1NC(=O)c1c(F)cccc1F  remaining binding (binding; competition with immobilised ligand; 1 µM): 100%
O=C(NCCCN1CCOCC1)c1ccc(Nc2ncc(Cl)c(-c3ccc(Cl)s3)n2)cc1  remaining binding (binding; competition with immobilised ligand; 1 µM): 67%
F[C@@H]1CCN(c2nccc(-c3cnn4ncccc34)n2)C1  remaining binding (binding; 1 µM): 100%
Cc1c[nH]c2nccc(Oc3c(F)cc(Nc4cc(Cl)nc(N)n4)cc3F)c12  remaining binding (cell-free assay; competition with immobilised ligand; 0.1 µM): 74%
CN(c1nccc(-c2cnn3ncccc23)n1)C1CC1  remaining binding (binding; 1 µM): 100%
C[C@@H]1CN(c2cc(-c3n[nH]c4ccc(OC5(C)CC5)cc34)ncn2)C[C@H](C)O1  remaining binding (cell-free assay; competition with immobilised ligand; 0.1 µM): 100%
CC1CCCN1c1nccc(-c2cnn3ncccc23)n1 (stereo not drawn)  remaining binding (binding; 1 µM): 100%
CS(=O)(=O)c1cc(C2(NC(=O)c3cncc4c3cnn4-c3ccc(F)cc3)CC2)ccn1  remaining binding (cell-free assay; competition with immobilised ligand; 1 µM): 83%
